This is an account of results in ChEMBL document CHEMBL1142247, “Structure-based design of novel groups for use in the P1 position of thrombin inhibitor scaffolds. Part 2: N-acetamidoimidazoles” (Bioorg Med Chem Lett, 2008).

Calls of active or inactive are those of the source. No cut-off for these calls is given here.

For orientation: Ki means a dissociation constant, usually derived from enzyme kinetics or from competition with a known ligand. What is called half-life is the time in which the quantity being followed falls by half. What is called Cmax is the highest concentration seen after dosing.

The target in one data set is Prothrombin (Homo sapiens, UniProt P00734). Nature of the data set: Inhibition of thrombin.
The nature of data set [1]: Inhibition of trypsin.
A further data set has as its system Plasma. Nature of the data set: Anticoagulant potency in human plasma assessed as concentration required to double activated partial thromboplastin time. The format is functional, cell-free.
The nature of data set [2]: Selectivity for thrombin over trypsin.
Another data set relates to Rattus norvegicus. Nature of the data set: Antithrombotic activity against ferric chloride induced thrombosis in rat at 10 ug/kg/min, iv. Type of data set: functional, organism-based. The method in brief: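 Ferric chloride-induced thrombosis in rats, with compound given by intravenous infusion at 10 µg/kg/min. Read-out is the number of animals with vessel occlusion out of 6.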

Data set [3] is described as follows: (§1) Half life in dog at 5 mg/kg, po. Type of data set: ADME, organism-based, Canis lupus familiaris. On the set-up: dose 5 mg/kg, route oral. As to conditions: in vivo.
A short description of data set [4]: Half life in rhesus monkey at 5 mg/kg, po. The note with it: in vivo. Type of data set: ADME, organism-based, Macaca mulatta. Also on record: dose 5 mg/kg, route oral.
Data set [5] is described as follows: Cmax in rhesus monkey at 5 mg/kg, po. Type of data set: ADME, organism-based, Macaca mulatta. On the set-up: dose 5 mg/kg, route oral. As to conditions: in vivo.
Data set [6] in a line: Cmax in dog at 5 mg/kg, po. The format is ADME, organism-based, Canis lupus familiaris. Also on record: dose 5 mg/kg, route oral. As to conditions: in vivo.
A further data set concerns Canis familiaris. Described as §1. The format is ADME, organism-based, Canis lupus familiaris. On the set-up: dose 5 mg/kg, route oral. As to conditions: in vivo.
The nature of data set [7]: Half life in dog at 1 mg/kg, po. Type of data set: ADME, organism-based, Canis lupus familiaris. On the set-up: dose 1 mg/kg, route oral. As to conditions: in vivo.
Data set [8] is described as follows: Half life in dog at 0.5 mg/kg, po. The note with it: in vivo. Also on record: dose 0.5 mg/kg, route oral. The format is ADME, organism-based, Canis lupus familiaris.
Data set [9] is described as follows: Cmax in dog at 0.5 mg/kg, po. Type of data set: ADME, organism-based, Canis lupus familiaris. On the set-up: dose 0.5 mg/kg, route oral. As to conditions: in vivo.

For `Cc1ncn(CC(=O)NN2CC(O)C2)c1Cn1c(C)ccc(NS(=O)(=O)Cc2ccccc2)c1=O`, the inhibition constant Ki worked out at 0.0028 µM on Prothrombin and 167 µM in data set [1]. Moreover, the Activity in the data set on Plasma was 0.66 µM. Besides, the Selectivity ratio in data set [2] worked out at 48000.
The matching figures for `Cc1ncn(CC(=O)NC2CC(N)C2)c1Cn1c(C)ccc(NS(=O)(=O)Cc2ccccc2)c1=O` (stereo unspecified): 0.003 µM, 122 µM, 0.65 µM and 41000.
With `Cc1ncn(CC(=O)NCC2CC2)c1Cn1c(C)ccc(NS(=O)(=O)Cc2ccccc2)c1=O`, the inhibition constant Ki is 0.0011 µM at Prothrombin and 57 µM in [1]. Besides, the Selectivity ratio in [2] amounted to 52000.
As for `Cc1ncn(CC(=O)NCCN)c1Cn1c(C)ccc(NS(=O)(=O)Cc2ccccc2)c1=O`, the inhibitory constant (Ki) on Prothrombin came to 0.0009 µM; in data set [1], 85 µM. The outcome in the data set with Rattus norvegicus was inactive. Further, the Activity in the data set with Plasma stood at 0.39 µM. The Selectivity ratio in [2] worked out at 94000.
Regarding `Cc1ncn(CC(=O)NC(C)(C)CN)c1Cn1c(C)ccc(NS(=O)(=O)Cc2ccccc2)c1=O`, the inhibition constant Ki at Prothrombin was determined as 0.0003 µM; in data set [1], 70 µM. Moreover, the Activity with Plasma came to 0.32 µM. The Selectivity ratio in [2] came to 233000.
In the case of `Cc1ncn(CC(=O)NN2CCCCC2)c1Cn1c(C)ccc(NS(=O)(=O)Cc2ccccc2)c1=O`, the Ki stood at 0.00065 µM at Prothrombin and 56 µM in [1]. In addition, in the data set on Rattus norvegicus, the result was inactive. For the same molecule, the Activity with Plasma was found to be 0.37 µM. Also, in data set [2], the Selectivity ratio was 86000.
`Cc1ncn(CC(=O)NC2CC2)c1Cn1c(C)ccc(NS(=O)(=O)Cc2ccccc2)c1=O`: the values for the Ki (at Prothrombin; in [1]) were 0.0018 µM and 185 µM, respectively. Also, in the data set on Plasma, the Activity is 0.68 µM. Further, the Selectivity ratio in [2] amounted to 103000.
For `Cc1ncn(CC(=O)NC2CCCNC2)c1Cn1c(C)ccc(NS(=O)(=O)Cc2ccccc2)c1=O` (stereo unspecified), the inhibitory constant (Ki) on Prothrombin amounted to 0.00031 µM; in data set [1] it was 110 µM. Moreover, the result in the data set with Rattus norvegicus was inactive. The Activity in the data set with Plasma was 0.35 µM. In addition, the Selectivity ratio in data set [2] came out at 355000.
`Cc1ncn(CC(=O)NC2CCCNC2)c1CNC(=O)Cn1c(C)cnc(NCCc2ccccc2)c1=O` (stereo unspecified): the half-life in data set [3] was 1.6 h; in data set [4], 1.1 h. In addition, the Ki came to 0.0012 µM on Prothrombin and 18 µM in [1]. Also, the Activity in the data set on Plasma amounted to 0.7 µM. For the same molecule, the Cmax in data set [5] was determined as 360 nM; in data set [6], 1460 nM.
As to `Cc1ncn(CC(=O)OC(C)(C)C)c1Cn1c(C)ccc(NS(=O)(=O)Cc2ccccc2)c1=O`, the inhibition constant (Ki) turned out to be 0.00048 µM at Prothrombin and 50 µM in data set [1]. The Selectivity ratio in data set [2] was determined as 104000.
`CCNC(=O)Cn1cnc(C)c1Cn1c(C)ccc(NS(=O)(=O)Cc2ccccc2)c1=O`: the Ki on Prothrombin came out at 0.002 µM; in [1] it was 137 µM. In the data set on Plasma, the Activity came to 0.7 µM. Further, in [2], the Selectivity ratio came to 70000.
The like results for `Cc1ncn(CC(=O)NC(C)(C)C)c1Cn1c(C)ccc(NS(=O)(=O)Cc2ccccc2)c1=O` were, in that order, 0.00036 µM, 68 µM, 0.52 µM and 190000.
The matching figures for `Cc1ncn(CC(=O)NCCO)c1Cn1c(C)ccc(NS(=O)(=O)Cc2ccccc2)c1=O`: 0.0024 µM, 115 µM, 0.85 µM and 48000.
The matching figures for `Cc1ncn(CC(=O)NCC(F)(F)F)c1Cn1c(C)ccc(NS(=O)(=O)Cc2ccccc2)c1=O`: 0.00083 µM, 49 µM, 0.53 µM and 59000.
With `Cc1ncn(CC(=O)NN2CCOCC2)c1Cn1c(C)ccc(NS(=O)(=O)Cc2ccccc2)c1=O`, the inhibition constant Ki at Prothrombin stood at 0.0019 µM; in data set [1] it was 101 µM. Also, in the data set on Plasma, the Activity came out at 0.51 µM. In data set [2], the Selectivity ratio was 53000.
`Cc1ncn(CC(=O)NCC(C)(C)N)c1Cn1c(C)ccc(NS(=O)(=O)Cc2ccccc2)c1=O`: the figures for the inhibition constant (Ki) (at Prothrombin; in data set [1]) were 0.00068 µM and 80 µM, respectively. Moreover, the Activity with Plasma was 0.26 µM. Further, the Selectivity ratio in data set [2] was found to be 118000.
In the case of `Cc1nc(N)ccc1CNC(=O)Cn1c(C)ccc(NS(=O)(=O)Cc2ccccc2)c1=O` [L-374087], the t1/2 in the data set with Canis familiaris was determined as 2.5 h. In [1], this molecule showed a Ki of 3.2 µM. Moreover, the Activity in the data set with Plasma was 0.21 µM. For the same molecule, the half-life in [7] is 2.5 h; in [8] it was 3.8 h. For the same molecule, the Selectivity ratio in data set [2] was found to be 6400. In addition, in [9], the concentration peaked (Cmax) at 2000 nM.
Turning to `CCC(C)(C)NC(=O)Cn1cnc(C)c1Cn1c(C)ccc(NS(=O)(=O)Cc2ccccc2)c1=O`, the figures for the inhibition constant (Ki) (at Prothrombin; in data set [1]) were 0.00019 µM and 34 µM, respectively. Besides, the Activity in the data set with Plasma is 0.56 µM. Moreover, in data set [2], the Selectivity ratio came to 180000.
Turning to `Cc1nc[nH]c1CNC(=O)Cn1c(C)ccc(NS(=O)(=O)Cc2ccccc2)c1=O`, the inhibitory constant (Ki) in data set [1] was 43 µM. In addition, the Activity in the data set on Plasma was 1.1 µM.
